Source: paper PMC11904481 (ESMO Open, 2025)

Test system: patients with locally advanced unresectable or metastatic, relapsed and/or refractory nonhematological malignancies
Assay: Phase I safety: adverse events
Assay type: in vivo, human
How it was run: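 Adverse events were graded by NCI CTCAE v4.03 across three i.v. schedules of the test compound (0.45-11.3 mg/kg; weekly per 28-day cycle, or days 1, 4, 8 ±11, 15 per 21-day cycle). Special-interest events covered retinal dysfunction symptoms and documented retinal disorders. Clustered signs were grouped as 'infusion reaction'. QTc was calculated with the Fridericia correction.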

[1] = schedules 1/2 cohort 1, 0.45 mg/kg
[2] = schedules 1/2 cohort 2, 0.9 mg/kg
[3] = schedules 1/2 cohort 3, 1.8 mg/kg
[4] = schedules 1/2 cohort 4, 3.6 mg/kg
[5] = schedules 1/2 cohort 5, 5.4 mg/kg
[6] = schedules 1/2 cohort 6, 4.8 mg/kg
[7] = schedules 1/2 cohort 7, 5.4 mg/kg
[8] = schedules 1/2 cohort 8, 7.2 mg/kg
[9] = schedules 1/2 cohort 9, 9.6 mg/kg

SMILES: O=C1Nc2cc3[nH]nc(-c4ccncc4)c3cc2CN1Cc1ccccc1 [KO-947]
- Total number of AESI [1]: 0 n
- Total number of treatment-related TEAEs [1]: 2 n
- Treatment-related TEAE: Blurred vision [1]: 0 n (%)
- Treatment-related TEAE: Dermatitis acneiform [1]: 0 n (%)
- Treatment-related TEAE: Fatigue [1]: 1 (100) n (%)
- Treatment-related TEAE: Headache [1]: 0 n (%)
- Treatment-related TEAE: Nausea [1]: 0 n (%)
- Treatment-related TEAE: QTc prolongation [1]: 0 n (%)
- Treatment-related TEAE: Subretinal fluid [1]: 0 n (%)
- Treatment-related TEAE: Vomiting [1]: 0 n (%)
- AESI: Blurred vision [2]: 0 n (%)
- AESI: Eye disorders [2]: 0 n (%)
- AESI: Macular edema [2]: 0 n (%)
- AESI: Retinal edema [2]: 0 n (%)
- AESI: Subretinal fluid [2]: 0 n (%)
- AESI: Vitreous floaters [2]: 0 n (%)
- Patients with ≥1 AESI [2]: 0 n (%)
- Patients with ≥1 treatment-related TEAE [2]: 0 n (%)
- Total number of AESI [2]: 0 n
- Total number of treatment-related TEAEs [2]: 0 n
- Treatment-related TEAE: Blurred vision [2]: 0 n (%)
- Treatment-related TEAE: Dermatitis acneiform [2]: 0 n (%)
- Treatment-related TEAE: Fatigue [2]: 0 n (%)
- Treatment-related TEAE: Headache [2]: 0 n (%)
- Treatment-related TEAE: Nausea [2]: 0 n (%)
- Treatment-related TEAE: QTc prolongation [2]: 0 n (%)
- Treatment-related TEAE: Subretinal fluid [2]: 0 n (%)
- Treatment-related TEAE: Vomiting [2]: 0 n (%)
- AESI: Blurred vision [3]: 0 n (%)
- AESI: Eye disorders [3]: 0 n (%)
- AESI: Macular edema [3]: 0 n (%)
- AESI: Retinal edema [3]: 0 n (%)
- AESI: Subretinal fluid [3]: 0 n (%)
- AESI: Vitreous floaters [3]: 0 n (%)
- Patients with ≥1 AESI [3]: 0 n (%)
- Patients with ≥1 treatment-related TEAE [3]: 1 (100) n (%)
- Total number of AESI [3]: 0 n
- Total number of treatment-related TEAEs [3]: 1 n
- Treatment-related TEAE: Blurred vision [3]: 0 n (%)
- Treatment-related TEAE: Dermatitis acneiform [3]: 0 n (%)
- Treatment-related TEAE: Fatigue [3]: 0 n (%)
- Treatment-related TEAE: Headache [3]: 0 n (%)
- Treatment-related TEAE: Nausea [3]: 0 n (%)
- Treatment-related TEAE: QTc prolongation [3]: 0 n (%)
- Treatment-related TEAE: Subretinal fluid [3]: 0 n (%)
- Treatment-related TEAE: Vomiting [3]: 0 n (%)
- AESI: Blurred vision [4]: 0 n (%)
- AESI: Eye disorders [4]: 0 n (%)
- AESI: Macular edema [4]: 0 n (%)
- AESI: Retinal edema [4]: 0 n (%)
- AESI: Subretinal fluid [4]: 0 n (%)
- AESI: Vitreous floaters [4]: 0 n (%)
- Patients with ≥1 AESI [4]: 0 n (%)
- Patients with ≥1 treatment-related TEAE [4]: 2 (67) n (%)
- Total number of AESI [4]: 0 n
- Total number of treatment-related TEAEs [4]: 7 n
- Treatment-related TEAE: Blurred vision [4]: 0 n (%)
- Treatment-related TEAE: Dermatitis acneiform [4]: 0 n (%)
- Treatment-related TEAE: Fatigue [4]: 0 n (%)
- Treatment-related TEAE: Headache [4]: 1 (33) n (%)
- Treatment-related TEAE: Nausea [4]: 1 (33) n (%)
- Treatment-related TEAE: QTc prolongation [4]: 0 n (%)
- Treatment-related TEAE: Subretinal fluid [4]: 0 n (%)
- Treatment-related TEAE: Vomiting [4]: 1 (33) n (%)
- AESI: Blurred vision [5]: 0 n (%)
- AESI: Eye disorders [5]: 0 n (%)
- AESI: Macular edema [5]: 0 n (%)
- AESI: Retinal edema [5]: 0 n (%)
- AESI: Subretinal fluid [5]: 0 n (%)
- AESI: Vitreous floaters [5]: 0 n (%)
- Patients with ≥1 AESI [5]: 0 n (%)
- Patients with ≥1 treatment-related TEAE [5]: 7 (100) n (%)
- Total number of AESI [5]: 0 n
- Total number of treatment-related TEAEs [5]: 60 n
- Treatment-related TEAE: Blurred vision [5]: 4 (57) n (%)
- Treatment-related TEAE: Dermatitis acneiform [5]: 0 n (%)
- Treatment-related TEAE: Fatigue [5]: 1 (14) n (%)
- Treatment-related TEAE: Headache [5]: 1 (14) n (%)
- Treatment-related TEAE: Nausea [5]: 1 (14) n (%)
- Treatment-related TEAE: QTc prolongation [5]: 1 (14) n (%)
- Treatment-related TEAE: Subretinal fluid [5]: 3 (43) n (%)
- Treatment-related TEAE: Vomiting [5]: 0 n (%)
- AESI: Blurred vision [6]: 0 n (%)
- AESI: Eye disorders [6]: 1 (25) n (%)
- AESI: Macular edema [6]: 0 n (%)
- AESI: Retinal edema [6]: 0 n (%)
- AESI: Subretinal fluid [6]: 1 (25) n (%)
- AESI: Vitreous floaters [6]: 0 n (%)
- Patients with ≥1 AESI [6]: 1 (25) n (%)
- Patients with ≥1 treatment-related TEAE [6]: 3 (75) n (%)
- Total number of AESI [6]: 3 n
- Total number of treatment-related TEAEs [6]: 25 n
- Treatment-related TEAE: Blurred vision [6]: 1 (25) n (%)
- Treatment-related TEAE: Dermatitis acneiform [6]: 1 (25) n (%)
- Treatment-related TEAE: Fatigue [6]: 0 n (%)
- Treatment-related TEAE: Headache [6]: 1 (25) n (%)
- Treatment-related TEAE: Nausea [6]: 1 (25) n (%)
- Treatment-related TEAE: QTc prolongation [6]: 0 n (%)
- Treatment-related TEAE: Subretinal fluid [6]: 1 (25) n (%)
- Treatment-related TEAE: Vomiting [6]: 0 n (%)
- AESI: Blurred vision [7]: 2 (67) n (%)
- AESI: Eye disorders [7]: 3 (10) n (%)
- AESI: Macular edema [7]: 0 n (%)
- AESI: Retinal edema [7]: 0 n (%)
- AESI: Subretinal fluid [7]: 2 (67) n (%)
- AESI: Vitreous floaters [7]: 1 (33) n (%)
- Patients with ≥1 AESI [7]: 3 (10) n (%)
- Patients with ≥1 treatment-related TEAE [7]: 3 (100) n (%)
- Total number of AESI [7]: 5 n
- Total number of treatment-related TEAEs [7]: 18 n
- Treatment-related TEAE: Blurred vision [7]: 2 (67) n (%)
- Treatment-related TEAE: Dermatitis acneiform [7]: 1 (33) n (%)
- Treatment-related TEAE: Fatigue [7]: 1 (33) n (%)
- Treatment-related TEAE: Headache [7]: 1 (33) n (%)
- Treatment-related TEAE: Nausea [7]: 2 (67) n (%)
- Treatment-related TEAE: QTc prolongation [7]: 0 n (%)
- Treatment-related TEAE: Subretinal fluid [7]: 2 (67) n (%)
- Treatment-related TEAE: Vomiting [7]: 1 (33) n (%)
- AESI: Blurred vision [8]: 2 (40) n (%)
- AESI: Eye disorders [8]: 5 (10) n (%)
- AESI: Macular edema [8]: 0 n (%)
- AESI: Retinal edema [8]: 1 (20) n (%)
- AESI: Subretinal fluid [8]: 2 (40) n (%)
- AESI: Vitreous floaters [8]: 0 n (%)
- Patients with ≥1 treatment-related TEAE [8]: 5 (100) n (%)
- Total number of AESI [8]: 5 n
- Total number of treatment-related TEAEs [8]: 14 n
- Treatment-related TEAE: Blurred vision [8]: 2 (40) n (%)
- Treatment-related TEAE: Dermatitis acneiform [8]: 2 (40) n (%)
- Treatment-related TEAE: Fatigue [8]: 0 n (%)
- Treatment-related TEAE: Headache [8]: 0 n (%)
- Treatment-related TEAE: Nausea [8]: 0 n (%)
- Treatment-related TEAE: QTc prolongation [8]: 0 n (%)
- Treatment-related TEAE: Subretinal fluid [8]: 2 (40) n (%)
- Treatment-related TEAE: Vomiting [8]: 1 (20) n (%)
- AESI: Blurred vision [9]: 8 (89) n (%)
- AESI: Eye disorders [9]: 8 (89) n (%)
- AESI: Macular edema [9]: 1 (11) n (%)
- AESI: Retinal edema [9]: 1 (11) n (%)
- AESI: Subretinal fluid [9]: 3 (33) n (%)
- AESI: Vitreous floaters [9]: 1 (11) n (%)
- Patients with ≥1 AESI [9]: 8 (89) n (%)
- Patients with ≥1 treatment-related TEAE [9]: 8 (89) n (%)
- Total number of AESI [9]: 16 n
- Total number of treatment-related TEAEs [9]: 39 n
- Treatment-related TEAE: Blurred vision [9]: 8 (89) n (%)
- Treatment-related TEAE: Dermatitis acneiform [9]: 1 (11) n (%)
- Treatment-related TEAE: Fatigue [9]: 1 (11) n (%)
- Treatment-related TEAE: Headache [9]: 0 n (%)
- Treatment-related TEAE: Nausea [9]: 1 (11) n (%)
- Treatment-related TEAE: QTc prolongation [9]: 4 (44) n (%)
- Treatment-related TEAE: Subretinal fluid [9]: 3 (33) n (%)
- Treatment-related TEAE: Vomiting [9]: 2 (22) n (%)
- AESI: Blurred vision (schedules 1/2 total N = 34): 12 (35) n (%)
- AESI: Eye disorders (schedules 1/2 total N = 34): 17 (50) n (%)
- AESI: Macular edema (schedules 1/2 total N = 34): 1 (3) n (%)
- AESI: Retinal edema (schedules 1/2 total N = 34): 2 (6) n (%)
- AESI: Subretinal fluid (schedules 1/2 total N = 34): 8 (24) n (%)
- AESI: Vitreous floaters (schedules 1/2 total N = 34): 2 (6) n (%)
- Patients with ≥1 AESI (schedules 1/2 total N = 34): 17 (50) n (%)
- Patients with ≥1 treatment-related TEAE (schedules 1/2 total N = 34): 30 (88) n (%)
- Total number of AESI (schedules 1/2 total N = 34): 29 n
- Total number of treatment-related TEAEs (schedules 1/2 total N = 34): 166 n
- Treatment-related TEAE: Blurred vision (schedules 1/2 total N = 34): 17 (50) n (%)
- Treatment-related TEAE: Dermatitis acneiform (schedules 1/2 total N = 34): 5 (15) n (%)
- Treatment-related TEAE: Fatigue (schedules 1/2 total N = 34): 4 (12) n (%)
- Treatment-related TEAE: Headache (schedules 1/2 total N = 34): 4 (12) n (%)
- Treatment-related TEAE: Nausea (schedules 1/2 total N = 34): 6 (18) n (%)
- Treatment-related TEAE: QTc prolongation (schedules 1/2 total N = 34): 5 (15) n (%)
- Treatment-related TEAE: Subretinal fluid (schedules 1/2 total N = 34): 11 (32) n (%)
- Treatment-related TEAE: Vomiting (schedules 1/2 total N = 34): 5 (15) n (%)
- grade ≥3 TEAE: QTc prolongation on ECG (schedules 1 and 2): 9%
- grade ≥3 TEAE: hypokalemia (schedules 1 and 2): 6%
- grade ≥3 TEAE: increased blood alkaline phosphatase (schedules 1 and 2): 6%
- grade ≥3 TEAE: increased gamma-glutamyl transferase (schedules 1 and 2): 15%
- grade ≥3 TEAE: lymphopenia (schedules 1 and 2): 6%
- grade ≥3 TEAE: rash (schedules 1 and 2): 6%
- patients discontinued owing to AEs (schedules 1 and 2): 3%
- patients with at least one AESI (schedules 1 and 2): 50%
- patients with grade ≥3 TEAEs (schedules 1 and 2): 50%
- treatment-related QTc prolongation (schedules 1 and 2): 15%
- treatment-related blurred vision (schedules 1 and 2): 50%
- treatment-related dermatitis acneiform (schedules 1 and 2): 15%
- treatment-related fatigue (schedules 1 and 2): 12%
- treatment-related headache (schedules 1 and 2): 12%
- treatment-related nausea (schedules 1 and 2): 18%
- treatment-related subretinal fluid (schedules 1 and 2): 32%
- treatment-related vomiting (schedules 1 and 2): 15%
